Experiments:
Enterococcus faecalis = experiment: Antibacterial activity against Enterococcus faecalis ATCC 19433 after 16 to 18 hrs by microbroth dilution method; type: functional
Procedure, shortened: (§1)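 Broth microdilution in Mueller–Hinton broth following CLSI recommendations. Strains came from ATCC or CCUG collections or the authors' clinical isolates. Compounds were dissolved in DMSO as a 100 mg/ml stock and then diluted in culture medium. Inoculum was 5 × 10⁴ CFU/well. MIC was read after 16–18 h incubation at 35–37 °C.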

Escherichia coli = experiment: Antibacterial activity against Escherichia coli CCUGT after 16 to 18 hrs by microbroth dilution method; type: functional; procedure, shortened: as §1
Klebsiella pneumoniae = experiment: Antibacterial activity against Klebsiella pneumoniae ATCC 13833 after 16 to 18 hrs by microbroth dilution method; type: functional; procedure, shortened: as §1
Acinetobacter baumannii = experiment: Antibacterial activity against Acinetobacter baumannii ATCC 17978 after 16 to 18 hrs by microbroth dilution method; type: functional; procedure, shortened: as §1
[1] = test system: Staphylococcus epidermidis; experiment: Antibacterial activity against Staphylococcus epidermidis ATCC 14990 after 16 to 18 hrs by microbroth dilution method; type: functional; procedure, shortened: as §1
Aeromonas hydrophila = experiment: Antibacterial activity against Aeromonas hydrophila ATCC 7966 after 16 to 18 hrs by microbroth dilution method; type: functional; procedure, shortened: as §1
[2] = test system: Elizabethkingia meningoseptica; experiment: Antibacterial activity against Elizabethkingia meningoseptica CCUG 4310 after 16 to 18 hrs by microbroth dilution method; type: functional; procedure, shortened: as §1
Streptococcus pyogenes = experiment: Antibacterial activity against Streptococcus pyogenes ATCC 12344 after 16 to 18 hrs by microbroth dilution method; type: functional; procedure, shortened: as §1
Bacillus subtilis = experiment: Antibacterial activity against Bacillus subtilis ATCC 6633 after 16 to 18 hrs by microbroth dilution method; type: functional; procedure, shortened: as §1
Pseudomonas aeruginosa = experiment: Antibacterial activity against Pseudomonas aeruginosa ATCC 27853 after 16 to 18 hrs by microbroth dilution method; type: functional; procedure, shortened: as §1
[3] = Apparent permeability of the compound assessed as membrane retention at pH 7.4 after 5 hrs by PAMPA; type: physicochemical; details: pH 7.4, 5 h
Procedure, shortened: (§2)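 Parallel artificial membrane permeability assay run at physiological pH 7.4 and at alkaline pH 10.0, the duodenal-like condition, as a gastrointestinal permeability model. Apparent permeability (P_app) is reported in nm/s, together with the percentage of compound retained in the membrane.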

[4] = Apparent permeability of the compound at pH 7.4 after 5 hrs by PAMPA; type: physicochemical; procedure, shortened: as §2
[5] = Apparent permeability of the compound at pH 10.0 after 5 hrs by PAMPA; type: physicochemical; procedure, shortened: as §2
[6] = Apparent permeability of the compound assessed as membrane retention at pH 10.0 after 5 hrs by PAMPA; type: physicochemical; details: pH 10, 5 h; procedure, shortened: as §2

N=C(NCCCCCCCCN1CCCCCCCCNC(=N)NC1=O)NCC1CCC1.O=C(O)C(F)(F)F.O=C(O)C(F)(F)F
MIC (Enterococcus faecalis): 8 µg/mL
MIC (Escherichia coli): 64 µg/mL
MIC (Klebsiella pneumoniae): 32 µg/mL
MIC (Acinetobacter baumannii): 32 µg/mL
MIC [1]: 4 µg/mL
MIC (Aeromonas hydrophila): 64 µg/mL
MIC [2]: 256 µg/mL
MIC (Streptococcus pyogenes): 2 µg/mL
MIC (Bacillus subtilis): 4 µg/mL
MIC (Pseudomonas aeruginosa): > 256 µg/mL

CN(CCCCCCCCNCCCCCCCCNC(=N)N)C(=N)NCc1ccccc1.O=C(O)C(F)(F)F.O=C(O)C(F)(F)F.O=C(O)C(F)(F)F
MIC (Enterococcus faecalis): 16 µg/mL
MIC (Escherichia coli): > 256 µg/mL
MIC (Klebsiella pneumoniae): 32 µg/mL
MIC (Acinetobacter baumannii): 128 µg/mL
MIC [1]: 32 µg/mL
MIC (Aeromonas hydrophila): 256 µg/mL
MIC [2]: 64 µg/mL
MIC (Streptococcus pyogenes): 16 µg/mL
MIC (Bacillus subtilis): > 256 µg/mL
MIC (Pseudomonas aeruginosa): 32 µg/mL

CCNC(=N)NCCCCCCN1CCCCCCCCNC(=N)NC1=O.O=C(O)C(F)(F)F.O=C(O)C(F)(F)F
MIC (Enterococcus faecalis): 128 µg/mL
MIC (Escherichia coli): > 256 µg/mL
MIC (Klebsiella pneumoniae): > 256 µg/mL
MIC (Acinetobacter baumannii): > 256 µg/mL
MIC [1]: 32 µg/mL
MIC (Aeromonas hydrophila): > 256 µg/mL
MIC [2]: > 256 µg/mL
MIC (Streptococcus pyogenes): 16 µg/mL
MIC (Bacillus subtilis): 64 µg/mL
MIC (Pseudomonas aeruginosa): > 256 µg/mL

C/C=C/CNC(=N)NCCCCCCCCN1CCCCCCCCNC(=N)NC1=O.O=C(O)C(F)(F)F.O=C(O)C(F)(F)F
MIC (Enterococcus faecalis): 8 µg/mL
MIC (Escherichia coli): 64 µg/mL
MIC (Klebsiella pneumoniae): 32 µg/mL
MIC (Acinetobacter baumannii): 32 µg/mL
MIC [1]: 4 µg/mL
MIC (Aeromonas hydrophila): 64 µg/mL
MIC [2]: 128 µg/mL
MIC (Streptococcus pyogenes): 2 µg/mL
MIC (Bacillus subtilis): 4 µg/mL
MIC (Pseudomonas aeruginosa): 256 µg/mL

N=C(NCCCCCCCCN1CCCCCCCCNC(=N)NC1=O)NCC1CC1.O=C(O)C(F)(F)F.O=C(O)C(F)(F)F
MIC (Enterococcus faecalis): 32 µg/mL
MIC (Klebsiella pneumoniae): 128 µg/mL
MIC (Acinetobacter baumannii): 64 µg/mL
MIC [1]: 8 µg/mL
MIC (Streptococcus pyogenes): 32 µg/mL
MIC (Bacillus subtilis): 4 µg/mL
MIC (Pseudomonas aeruginosa): > 256 µg/mL

CC(C)=CCNC(=N)NCCCCCCN1CCCCCCCCNC(=N)NC1=O.O=C(O)C(F)(F)F.O=C(O)C(F)(F)F
MIC (Enterococcus faecalis): 16 µg/mL
MIC (Escherichia coli): 256 µg/mL
MIC (Klebsiella pneumoniae): > 256 µg/mL
MIC (Acinetobacter baumannii): 256 µg/mL
MIC [1]: 16 µg/mL
MIC (Aeromonas hydrophila): > 256 µg/mL
MIC [2]: > 256 µg/mL
MIC (Streptococcus pyogenes): 8 µg/mL
MIC (Bacillus subtilis): 64 µg/mL
MIC (Pseudomonas aeruginosa): > 256 µg/mL

C/C=C/CNC(=N)NCCCCCCN1CCCCCCCCNC(=N)NC1=O.O=C(O)C(F)(F)F.O=C(O)C(F)(F)F
MIC (Enterococcus faecalis): 32 µg/mL
MIC (Escherichia coli): 256 µg/mL
MIC (Klebsiella pneumoniae): > 256 µg/mL
MIC (Acinetobacter baumannii): 256 µg/mL
MIC [1]: 16 µg/mL
MIC (Aeromonas hydrophila): > 256 µg/mL
MIC [2]: 256 µg/mL
MIC (Streptococcus pyogenes): 32 µg/mL
MIC (Bacillus subtilis): 16 µg/mL
MIC (Pseudomonas aeruginosa): > 256 µg/mL

C#CCNC(=N)NCCCCCCN1CCCCCCCCNC(=N)NC1=O.O=C(O)C(F)(F)F.O=C(O)C(F)(F)F
MIC (Enterococcus faecalis): 128 µg/mL
MIC (Escherichia coli): > 256 µg/mL
MIC (Klebsiella pneumoniae): > 256 µg/mL
MIC (Acinetobacter baumannii): > 256 µg/mL
MIC [1]: 32 µg/mL
MIC (Aeromonas hydrophila): > 256 µg/mL
MIC [2]: > 256 µg/mL
MIC (Streptococcus pyogenes): 16 µg/mL
MIC (Bacillus subtilis): 64 µg/mL
MIC (Pseudomonas aeruginosa): > 256 µg/mL

C=C(C)CNC(=N)NCCCCCCCCNCCCCCCCCNC(=N)N.O=C(O)C(F)(F)F.O=C(O)C(F)(F)F.O=C(O)C(F)(F)F
MIC (Enterococcus faecalis): 256 µg/mL
MIC (Escherichia coli): 128 µg/mL
MIC (Klebsiella pneumoniae): 256 µg/mL
MIC (Acinetobacter baumannii): > 256 µg/mL
MIC [1]: 64 µg/mL
MIC (Aeromonas hydrophila): > 256 µg/mL
MIC [2]: > 256 µg/mL
MIC (Streptococcus pyogenes): 16 µg/mL
MIC (Bacillus subtilis): 64 µg/mL
MIC (Pseudomonas aeruginosa): > 256 µg/mL

C=CCNC(=N)NCCCCCCCCN1CCCCCCCCNC(=N)NC1=O.O=C(O)C(F)(F)F.O=C(O)C(F)(F)F
MIC (Enterococcus faecalis): 128 µg/mL
MIC (Klebsiella pneumoniae): 128 µg/mL
MIC (Acinetobacter baumannii): 64 µg/mL
MIC [1]: 16 µg/mL
MIC (Streptococcus pyogenes): 4 µg/mL
MIC (Bacillus subtilis): 1 µg/mL
MIC (Pseudomonas aeruginosa): > 256 µg/mL

N=C(NCCCCCCCCNCCCCCCCCNC(=N)NCC1CC1)NCC1CC1.O=C(O)C(F)(F)F.O=C(O)C(F)(F)F.O=C(O)C(F)(F)F
MIC (Enterococcus faecalis): > 256 µg/mL
MIC (Escherichia coli): > 256 µg/mL
MIC (Klebsiella pneumoniae): > 256 µg/mL
MIC (Acinetobacter baumannii): > 256 µg/mL
MIC [1]: > 256 µg/mL
MIC (Aeromonas hydrophila): > 256 µg/mL
MIC [2]: > 256 µg/mL
MIC (Streptococcus pyogenes): > 256 µg/mL
MIC (Bacillus subtilis): > 256 µg/mL
MIC (Pseudomonas aeruginosa): > 256 µg/mL

CN(CCCCCCCCNCCCCCCCCNC(=N)N)C(=N)NCC1CC1.O=C(O)C(F)(F)F.O=C(O)C(F)(F)F.O=C(O)C(F)(F)F
MIC (Enterococcus faecalis): 4 µg/mL
MIC (Escherichia coli): > 256 µg/mL
MIC (Klebsiella pneumoniae): 8 µg/mL
MIC (Acinetobacter baumannii): 256 µg/mL
MIC [1]: 8 µg/mL
MIC (Aeromonas hydrophila): > 256 µg/mL
MIC [2]: 32 µg/mL
MIC (Streptococcus pyogenes): 8 µg/mL
MIC (Bacillus subtilis): 256 µg/mL
MIC (Pseudomonas aeruginosa): 8 µg/mL

N=C(N)NCCCCCCCCNCCCCCCCCNC(=N)NCc1ccccc1.O=C(O)C(F)(F)F.O=C(O)C(F)(F)F.O=C(O)C(F)(F)F
MIC (Enterococcus faecalis): 16 µg/mL
MIC (Escherichia coli): 8 µg/mL
MIC (Klebsiella pneumoniae): 16 µg/mL
MIC (Acinetobacter baumannii): 64 µg/mL
MIC [1]: 4 µg/mL
MIC (Aeromonas hydrophila): 64 µg/mL
MIC (Streptococcus pyogenes): 1 µg/mL
MIC (Bacillus subtilis): 4 µg/mL
MIC (Pseudomonas aeruginosa): 64 µg/mL

C=C(C)CNC(=N)NCCCCCCN1CCCCCCCCNC(=N)NC1=O.O=C(O)C(F)(F)F.O=C(O)C(F)(F)F
MIC (Enterococcus faecalis): 64 µg/mL
MIC (Escherichia coli): 256 µg/mL
MIC (Klebsiella pneumoniae): > 256 µg/mL
MIC (Acinetobacter baumannii): 256 µg/mL
MIC [1]: 16 µg/mL
MIC (Aeromonas hydrophila): > 256 µg/mL
MIC [2]: > 256 µg/mL
MIC (Streptococcus pyogenes): 8 µg/mL
MIC (Bacillus subtilis): 16 µg/mL
MIC (Pseudomonas aeruginosa): > 256 µg/mL

CO[C@H]1/C=C/O[C@@]2(C)Oc3c(C)c(O)c4c(O)c(c5c(nc6cc(C)ccn65)c4c3C2=O)NC(=O)/C(C)=C\C=C\[C@H](C)[C@H](O)[C@@H](C)[C@@H](O)[C@@H](C)[C@H](OC(C)=O)[C@@H]1C [RIFAXIMIN]
Papp [3]: 0%
Papp at 5 h [4]: 0.006 ×10⁻⁶ cm/s
Papp at 5 h [5]: 0.012 ×10⁻⁶ cm/s
Papp [6]: 0%

O=C(N[C@H](CO)[C@H](O)c1ccc([N+](=O)[O-])cc1)C(Cl)Cl [CHLORAMPHENICOL]
Papp [3]: 0%
Papp at 5 h [4]: 0.03 ×10⁻⁶ cm/s
Papp at 5 h [5]: 0.057 ×10⁻⁶ cm/s
Papp [6]: 0%

C#CCNC(=N)NCCCCCCCCNCCCCCCCCNC(=N)N.O=C(O)C(F)(F)F.O=C(O)C(F)(F)F.O=C(O)C(F)(F)F
MIC (Enterococcus faecalis): 16 µg/mL
MIC (Escherichia coli): 16 µg/mL
MIC (Klebsiella pneumoniae): 32 µg/mL
MIC (Acinetobacter baumannii): 128 µg/mL
MIC [1]: 4 µg/mL
MIC (Aeromonas hydrophila): 256 µg/mL
MIC [2]: > 256 µg/mL
MIC (Streptococcus pyogenes): 2 µg/mL
MIC (Bacillus subtilis): 4 µg/mL
MIC (Pseudomonas aeruginosa): 256 µg/mL

N=C(N)NCCCCCCNCCCCCCNC(=N)NCC1CC1.O=C(O)C(F)(F)F.O=C(O)C(F)(F)F.O=C(O)C(F)(F)F
MIC (Enterococcus faecalis): 16 µg/mL
MIC (Escherichia coli): > 256 µg/mL
MIC (Klebsiella pneumoniae): 256 µg/mL
MIC (Acinetobacter baumannii): > 256 µg/mL
MIC [1]: 256 µg/mL
MIC (Aeromonas hydrophila): > 256 µg/mL
MIC [2]: > 256 µg/mL
MIC (Streptococcus pyogenes): 32 µg/mL
MIC (Bacillus subtilis): > 256 µg/mL
MIC (Pseudomonas aeruginosa): > 256 µg/mL

C#CCNC(=N)N(C)CCCCCCCCNCCCCCCCCNC(=N)N.O=C(O)C(F)(F)F.O=C(O)C(F)(F)F.O=C(O)C(F)(F)F
MIC (Enterococcus faecalis): 8 µg/mL
MIC (Escherichia coli): > 256 µg/mL
MIC (Klebsiella pneumoniae): 16 µg/mL
MIC (Acinetobacter baumannii): 256 µg/mL
MIC [1]: 16 µg/mL
MIC (Aeromonas hydrophila): > 256 µg/mL
MIC [2]: 64 µg/mL
MIC (Streptococcus pyogenes): 16 µg/mL
MIC (Bacillus subtilis): 256 µg/mL
MIC (Pseudomonas aeruginosa): 32 µg/mL

From ChEMBL document CHEMBL3352312, “Synthesis of linear and cyclic guazatine derivatives endowed with antibacterial activity” (Bioorg Med Chem Lett, 2014)
